We go through nine compounds from ChEMBL document CHEMBL1126152, “Fluoronaphthyridines as antibacterial agents. 4. Synthesis and structure-activity relationships of 5-substituted-6-fluoro-7-(cycloalkylamino)-1,4-dihydro-4-oxo-1,8- naphthyridine-3-carboxylic acids” (J Med Chem, 1992).

Series [1] has as its system Staphylococcus aureus. The series can be described thus: Antibacterial activity against Staphylococcus aureus. In kind it is functional.
The test system of series [2] is Escherichia coli. Kind of series: In vitro for antibacterial activity against Escherichia coli. It counts as functional. In short, it runs like this:
(§1)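 MIC by serial 2-fold broth dilution in nutrient broth with an inoculum of 10^6 CFU/mL. Compound range was 0.0005–250 μg/mL. Plates were incubated 18 h at 37 °C. MIC was taken as the lowest concentration preventing visible growth.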

The subject of series [3] is Pseudomonas aeruginosa. The series can be described thus: In vitro for antibacterial activity against Pseudomonas aeruginosa. It counts as functional. In outline: as §1
The next series has as its system Morganella morganii. Kind of series: In vitro for antibacterial activity against Morganella morganii. It counts as functional. In outline:
as §1

The next series concerns Enterobacter cloacae. Kind of series: In vitro for antibacterial activity against Enterobacter cloacae. It counts as functional.
A further series concerns Bacteroides fragilis. The series can be described thus: In vitro for antibacterial activity against […]. It counts as functional. In short, it runs like this: as §1
Another series deals with Serratia marcescens. Kind of series: In vitro for antibacterial activity against Serratia marcescens. In kind it is functional. In outline:
as §1

The subject of the next series is Klebsiella pneumoniae. The series can be described thus: In vitro for antibacterial activity against Klebsiella pneumoniae. In kind it is functional. In outline:
as §1

The subject of another series is Proteus mirabilis. The series can be described thus: In vitro for antibacterial activity against Proteus mirabilis. It counts as functional. In short, it runs like this:
as §1

The next series concerns Enterococcus faecalis. The series can be described thus: In vitro for antibacterial activity against Enterococcus faecalis. It counts as functional. In outline: as §1
Series [4] concerns Streptococcus pneumoniae. Kind of series: Antibacterial activity against Streptococcus pneumoniae. In kind it is functional.
The test system of series [5] is Pseudomonas aeruginosa. Kind of series: animal or person. In kind it is functional. Conditions: in Mus musculus, po, read-out: PD50.
A short description of series [6]: Partition coefficient (logD). Conditions: octanol/water.
Series [7] in a line: Lethal dose was determined in OF1-strain female Swiss mice after intra venous administration of the drug. Conditions: mouse, in vivo, iv.
In series [8] the test system is Staphylococcus aureus. The series can be described thus: animal or person. In kind it is functional. Conditions: in Mus musculus, po, read-out: PD50.
Series [9] deals with Streptococcus pneumoniae. Kind of series: animal or person. It counts as functional. The conditions noted are these: in Mus musculus, po, read-out: PD50.
A short description of series [10]: Solubility was measured at PH - 7.2 buffer.
The nature of series [11]: Lethal dose was determined in OF1-strain female Swiss mice after oral administration of the drug. The conditions noted are these: mouse, in vivo.
Series [12] deals with Escherichia coli. Kind of series: Compound was tested for […] against Escherichia coli A 15119 after oral administration of drug in mice. It counts as functional. Conditions: read-out: PD50. In short, it runs like this:
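Mouse protection test against systemic infection. Compound was dissolved in sterile water and given orally to female OF1-strain Swiss mice weighing 18–25 g, with five mice per group.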

SMILES strings stand for the structures. Values after ≈ are worked out from the molar mass of the structure shown.

For the compound `N[C@H]1CCN(c2nc3c(cc2F)c(=O)c(C(=O)O)cn3C2CC2)C1`, the minimum inhibitory concentration (MIC) in the series on Staphylococcus aureus [1] was found to be 0.016 µg/mL (≈ 0.0481 µM); in the series on Escherichia coli [2], 0.002 µg/mL (≈ 0.00602 µM); with Pseudomonas aeruginosa [3], 0.25 µg/mL (≈ 0.752 µM); against Morganella morganii, 0.004 µg/mL (≈ 0.012 µM); against Enterobacter cloacae, 0.016 µg/mL (≈ 0.0481 µM); against Bacteroides fragilis it was 2 µg/mL (≈ 6.02 µM). Besides, the MIC was found to be 0.016 µg/mL (≈ 0.0481 µM) against Serratia marcescens; 0.004 µg/mL (≈ 0.012 µM) in the series with Klebsiella pneumoniae; 0.03 µg/mL (≈ 0.0903 µM) against Proteus mirabilis; 0.25 µg/mL (≈ 0.752 µM) with Enterococcus faecalis; 0.25 µg/mL (≈ 0.752 µM) in the series with Streptococcus pneumoniae [4].

For `Cc1c(F)c(N2CC3CCC2CN3)nc2c1c(=O)c(C(=O)O)cn2-c1ccc(F)cc1F` (stereo unspecified), the ED50 in the series with Pseudomonas aeruginosa [5] was found to be 1.4 mg/kg; with Staphylococcus aureus [8], 5.4 mg/kg; in the series on Streptococcus pneumoniae [9], 9.5 mg/kg. For the same compound, in [6], the log distribution coefficient (logD) turned out to be 0.4. The MIC in the series on Staphylococcus aureus [1] turned out to be 0.008 µg/mL (≈ 0.018 µM); in the series with Escherichia coli [2], 0.008 µg/mL (≈ 0.018 µM); against Pseudomonas aeruginosa [3] it was 0.5 µg/mL (≈ 1.13 µM); in the series with Morganella morganii, 0.13 µg/mL (≈ 0.293 µM); in the series with Enterobacter cloacae, 0.008 µg/mL (≈ 0.018 µM); against Bacteroides fragilis it was 4 µg/mL (≈ 9 µM). For the same compound, the MIC against Serratia marcescens was 0.5 µg/mL (≈ 1.13 µM); in the series with Klebsiella pneumoniae, 0.008 µg/mL (≈ 0.018 µM); against Proteus mirabilis it was 0.13 µg/mL (≈ 0.293 µM); in the series with Enterococcus faecalis it was 0.25 µg/mL (≈ 0.563 µM); in the series on Streptococcus pneumoniae [4] it was 0.06 µg/mL (≈ 0.135 µM). For the same compound, the LD50 in series [7] stood at 24 mg/kg; in [11], 2500 mg/kg. For the same compound, the concentration in solution in series [10] (solubility) was 10 µg/mL (≈ 22.5 µM).

For `Cc1c(F)c(N2CCNCC2)nc2c1c(=O)c(C(=O)O)cn2C(C)(C)C`, the MIC in the series with Staphylococcus aureus [1] was 0.03 µg/mL (≈ 0.0828 µM); in the series with Escherichia coli [2], 0.06 µg/mL (≈ 0.166 µM); in the series with Pseudomonas aeruginosa [3], 4 µg/mL (≈ 11 µM); in the series with Morganella morganii, 0.25 µg/mL (≈ 0.69 µM); against Enterobacter cloacae it was 0.25 µg/mL (≈ 0.69 µM); against Bacteroides fragilis it was above 32 µg/mL. Further, the MIC stood at 0.25 µg/mL (≈ 0.69 µM) in the series with Serratia marcescens; 0.06 µg/mL (≈ 0.166 µM) with Klebsiella pneumoniae; 0.5 µg/mL (≈ 1.38 µM) with Proteus mirabilis; 2 µg/mL (≈ 5.52 µM) in the series with Enterococcus faecalis; 1 µg/mL (≈ 2.76 µM) in the series with Streptococcus pneumoniae [4].

For `CCc1c(F)c(N2CCNCC2)nc2c1c(=O)c(C(=O)O)cn2C1CC1`, the minimal inhibitory concentration (MIC) was 0.5 µg/mL (≈ 1.39 µM) against Staphylococcus aureus [1]; 0.5 µg/mL (≈ 1.39 µM) in the series on Escherichia coli [2]; 16 µg/mL (≈ 44.4 µM) against Pseudomonas aeruginosa [3]; 4 µg/mL (≈ 11.1 µM) in the series on Morganella morganii; 1 µg/mL (≈ 2.77 µM) in the series with Enterobacter cloacae; 1 µg/mL (≈ 2.77 µM) in the series with Bacteroides fragilis. The MIC with Serratia marcescens amounted to 1 µg/mL (≈ 2.77 µM); against Klebsiella pneumoniae it was 1 µg/mL (≈ 2.77 µM); in the series on Proteus mirabilis, 8 µg/mL (≈ 22.2 µM); in the series with Enterococcus faecalis it was 16 µg/mL (≈ 44.4 µM); with Streptococcus pneumoniae [4] it was 0.25 µg/mL (≈ 0.694 µM).

For the compound `O=C(O)c1cn(-c2ccc(F)cc2F)c2nc(N3CCNCC3)c(F)cc2c1=O`, the minimum inhibitory concentration (MIC) against Staphylococcus aureus [1] is 0.03 µg/mL (≈ 0.0742 µM); with Escherichia coli [2], 0.016 µg/mL (≈ 0.0396 µM); in the series on Pseudomonas aeruginosa [3], 0.5 µg/mL (≈ 1.24 µM); against Morganella morganii, 0.13 µg/mL (≈ 0.322 µM); in the series on Enterobacter cloacae, 0.03 µg/mL (≈ 0.0742 µM); against Bacteroides fragilis, 2 µg/mL (≈ 4.95 µM). Further, the MIC stood at 0.13 µg/mL (≈ 0.322 µM) with Serratia marcescens; 0.03 µg/mL (≈ 0.0742 µM) with Klebsiella pneumoniae; 0.06 µg/mL (≈ 0.148 µM) with Proteus mirabilis; 1 µg/mL (≈ 2.47 µM) in the series with Enterococcus faecalis; 0.5 µg/mL (≈ 1.24 µM) with Streptococcus pneumoniae [4].

In series [6], `CC(C)(CF)n1cc(C(=O)O)c(=O)c2cc(F)c(N3CC[C@H](N)C3)nc21` came in with a logD of -0.56. The minimal inhibitory concentration (MIC) was 0.03 µg/mL (≈ 0.0819 µM) against Staphylococcus aureus [1]; 0.03 µg/mL (≈ 0.0819 µM) in the series on Escherichia coli [2]; 1 µg/mL (≈ 2.73 µM) with Pseudomonas aeruginosa [3]; 0.06 µg/mL (≈ 0.164 µM) against Morganella morganii; 0.13 µg/mL (≈ 0.355 µM) in the series on Enterobacter cloacae; 16 µg/mL (≈ 43.7 µM) against Bacteroides fragilis. The minimum inhibitory concentration (MIC) in the series on Serratia marcescens was 0.25 µg/mL (≈ 0.682 µM); against Klebsiella pneumoniae, 0.03 µg/mL (≈ 0.0819 µM); against Proteus mirabilis it was 0.5 µg/mL (≈ 1.36 µM); against Enterococcus faecalis it was 4 µg/mL (≈ 10.9 µM); against Streptococcus pneumoniae [4] it was 0.03 µg/mL (≈ 0.0819 µM).

Take `O=C(O)c1cn(C2CC2)c2nc(N3CC4CC3CN4)c(F)cc2c1=O` (stereo unspecified): the minimal inhibitory concentration (MIC) was 0.13 µg/mL (≈ 0.378 µM) with Staphylococcus aureus [1]; 0.06 µg/mL (≈ 0.174 µM) against Escherichia coli [2]; 0.25 µg/mL (≈ 0.726 µM) with Pseudomonas aeruginosa [3]; 0.06 µg/mL (≈ 0.174 µM) in the series with Morganella morganii; 0.03 µg/mL (≈ 0.0871 µM) in the series on Enterobacter cloacae; 0.25 µg/mL (≈ 0.726 µM) with Serratia marcescens. Further, the MIC against Klebsiella pneumoniae was 0.06 µg/mL (≈ 0.174 µM); in the series with Proteus mirabilis it was 0.06 µg/mL (≈ 0.174 µM); with Enterococcus faecalis, 1 µg/mL (≈ 2.9 µM). Also, the solubility in series [10] was found to be 90 µg/mL (≈ 261 µM).

The compound `CCc1c(F)c(N2CC[C@H](N)C2)nc2c1c(=O)c(C(=O)O)cn2C1CC1` yielded a pH-dependent lipophilicity (logD) in series [6] of 1.37. The MIC against Staphylococcus aureus [1] came out at 1 µg/mL (≈ 2.77 µM); against Escherichia coli [2], 0.25 µg/mL (≈ 0.694 µM); in the series with Pseudomonas aeruginosa [3] it was 4 µg/mL (≈ 11.1 µM); against Morganella morganii it was 0.5 µg/mL (≈ 1.39 µM); in the series on Enterobacter cloacae, 0.25 µg/mL (≈ 0.694 µM); against Bacteroides fragilis, 1 µg/mL (≈ 2.77 µM). In addition, the minimal inhibitory concentration (MIC) against Serratia marcescens is 0.5 µg/mL (≈ 1.39 µM); against Klebsiella pneumoniae, 0.25 µg/mL (≈ 0.694 µM); against Proteus mirabilis it was 2 µg/mL (≈ 5.55 µM); against Enterococcus faecalis, 16 µg/mL (≈ 44.4 µM); with Streptococcus pneumoniae [4], 1 µg/mL (≈ 2.77 µM). This compound also came in with a solubility in series [10] of 70 µg/mL (≈ 194 µM).

With `Cc1c(F)c(N2CC3CC2CN3)nc2c1c(=O)c(C(=O)O)cn2C1CC1` (stereo unspecified), the ED50 in the series on Pseudomonas aeruginosa [5] is 2.7 mg/kg; with Staphylococcus aureus [8] it was 5.4 mg/kg; in the series with Streptococcus pneumoniae [9] it was 43 mg/kg; in the series with Escherichia coli [12] it was 0.9 mg/kg. For the same compound, the log distribution coefficient (logD) in series [6] was found to be 0.48. Also, the MIC with Staphylococcus aureus [1] was 0.002 µg/mL (≈ 0.00558 µM); in the series with Escherichia coli [2], 0.002 µg/mL (≈ 0.00558 µM); against Pseudomonas aeruginosa [3], 0.25 µg/mL (≈ 0.698 µM); in the series on Morganella morganii it was 0.016 µg/mL (≈ 0.0446 µM); against Enterobacter cloacae, 0.002 µg/mL (≈ 0.00558 µM); with Bacteroides fragilis it was 1 µg/mL (≈ 2.79 µM). The minimal inhibitory concentration (MIC) stood at 0.03 µg/mL (≈ 0.0837 µM) against Serratia marcescens; 0.002 µg/mL (≈ 0.00558 µM) against Klebsiella pneumoniae; 0.016 µg/mL (≈ 0.0446 µM) against Proteus mirabilis; 0.13 µg/mL (≈ 0.363 µM) against Enterococcus faecalis; 0.13 µg/mL (≈ 0.363 µM) in the series with Streptococcus pneumoniae [4]. The results for the LD50 in series [7] and in series [11] were 131 mg/kg and 1750 mg/kg, respectively. Moreover, in [10], the solubility came out at 20 µg/mL (≈ 55.8 µM).
